A short description of data set [1]: Stability in human serum assessed as degradation after 3 hrs by HPLC analysis. The conditions noted are these: read-out: Drug degradation. The class given is ADME, cell-free. The essentials: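 Peptide DMSO stock (5 mg/mL) added to 25 mM HEPES pH 7.6 with human serum (1 mL buffer + 250 μL serum) at 37 °C; followed 24 h. Aliquots withdrawn at fixed intervals, quenched in absolute ethanol, 15 min on ice, centrifuged; supernatant analysed by HPLC and HPLC-MS. Peptide/buffer/ethanol samples run in parallel.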

The species entered for data set [2] is Homo sapiens. As to the kind of experiment: Activation of human His-tagged SHP2 D61H mutant expressed in Escherichia coli (DE3) Rosetta2 competent cells using p-nitrophenyl phosphate as substrate at 10 uM measured after 30 mins. The method, boiled down: (§1)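 Recombinant full-length SHP2 (wild type or mutant), His-tagged, Ni-NTA then anion-exchange and gel-filtration purified; 20 pmol in 200 μL buffer with 20 mM p-nitrophenyl phosphate, basal or stimulated with bisphosphorylated BTAM peptide; 30 min at 30 °C; phosphate release read at 405 nm; three replicates.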

A short description of data set [3]: Stability in human serum assessed as degradation after 24 hrs by HPLC analysis. The class given is ADME, cell-free. The settings on record: read-out: Drug degradation. The method, boiled down:
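Peptide stock in DMSO (5 mg/mL), 20 μL added to 1 mL 25 mM HEPES pH 7.6 plus 250 μL human serum at 37 °C; aliquots taken over 24 h, quenched in ethanol on ice, centrifuged, supernatant analysed by HPLC and HPLC-MS; peptide-buffer-ethanol controls run in parallel.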

Data set [4] deals with T1, Tyrosine-protein phosphatase non-receptor type 11 (Homo sapiens), Q06124 [E76K].
T1 sequence (whole entry): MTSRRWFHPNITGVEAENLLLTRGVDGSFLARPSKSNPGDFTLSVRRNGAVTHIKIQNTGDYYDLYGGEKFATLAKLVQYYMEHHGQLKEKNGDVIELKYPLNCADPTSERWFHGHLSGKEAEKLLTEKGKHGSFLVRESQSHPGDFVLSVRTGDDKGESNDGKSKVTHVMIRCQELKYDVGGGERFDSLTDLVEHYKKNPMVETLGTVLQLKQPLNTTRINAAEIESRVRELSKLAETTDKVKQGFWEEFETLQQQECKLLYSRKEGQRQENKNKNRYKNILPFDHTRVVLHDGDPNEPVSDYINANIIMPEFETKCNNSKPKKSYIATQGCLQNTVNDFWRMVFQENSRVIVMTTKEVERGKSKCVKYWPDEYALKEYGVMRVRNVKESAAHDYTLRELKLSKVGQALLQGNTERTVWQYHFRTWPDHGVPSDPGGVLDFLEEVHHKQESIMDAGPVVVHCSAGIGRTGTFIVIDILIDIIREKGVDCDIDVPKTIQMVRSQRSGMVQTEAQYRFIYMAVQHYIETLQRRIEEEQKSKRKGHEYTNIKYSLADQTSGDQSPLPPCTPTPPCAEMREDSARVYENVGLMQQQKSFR
Briefly: Activation of human His-tagged SHP2 E76K mutant expressed in Escherichia coli (DE3) Rosetta2 competent cells using p-nitrophenyl phosphate as substrate at 10 uM measured after 30 mins. The essentials: as §1

For data set [5], the species on record is Danio rerio. As to the kind of experiment: Induction of phenotypic defect in Zebrafish injected with wild type Shp2a at 3 uM measured after 11 hrs post fertilization by stereomicroscopic analysis. The class given is organism-based. The conditions noted are these: in vivo. The method, boiled down: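 Wild-type Shp2 mRNA (120 ng/μL) co-injected with peptide at final 3 μM into one-cell zebrafish embryos; GFP-positive embryos imaged laterally at 11 hpf by stereomicroscope; shape scored as long/short axis ratio.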

The species entered for data set [6] is Danio rerio. As to the kind of experiment: Reversal of Shp2a-D61G-induced phenotypic defect in Zebrafish at 5 uM by stereomicroscopic analysis. The class given is functional, organism-based. The method, boiled down:
(§2)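 One-cell zebrafish embryos microinjected (~1 nL) with 120 ng/μL mRNA for GFP-2A-Shp2-D61G or wild-type Shp2, with or without peptide at final 0.3, 3 or 5 μM (assuming ~500 nL embryo volume); GFP-expressing embryos selected, imaged laterally at 11 hpf by stereomicroscope; ovality as long/short axis ratio; survival followed through development; non-injected embryos as control.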

Data set [7] is filed under the species Homo sapiens. Briefly: Activation of human His-tagged SHP2 E76V mutant expressed in Escherichia coli (DE3) Rosetta2 competent cells using p-nitrophenyl phosphate as substrate at 10 uM measured after 30 mins. The essentials:
as §1

The species named for data set [8] is Homo sapiens. Briefly: Activation of human His-tagged SHP2 F71I mutant expressed in Escherichia coli (DE3) Rosetta2 competent cells using p-nitrophenyl phosphate as substrate at 10 uM measured after 30 mins. The method, boiled down: as §1
The species named for data set [9] is Danio rerio. As to the kind of experiment: Improvement in survival of wild type Shp2a-injected Zebrafish embryos at 3 uM after 11 hrs post fertilization by stereomicroscopic analysis. The class given is functional, organism-based. The settings on record: Embryo. The method, boiled down:
as §2

The species named for data set [10] is Danio rerio. As to the kind of experiment: Reversal of Shp2a-D61G-induced gastrulation defect in Zebrafish assessed as reduction in major/minor axis ratios by stereomicroscopic analysis. Type of data set: functional, organism-based. The conditions noted are these: dose 0.3-5 µM. The method, boiled down:
as §2

For data set [11], the species on record is Danio rerio. As to the kind of experiment: Improvement in survival of Shp2a-D61G-injected Zebrafish embryos at 0.3 to 5 uM after 11 hrs post fertilization by stereomicroscopic analysis. The class given is functional, organism-based. The settings on record: Embryo, dose 0.3-5 µM. The essentials: as §2
The species named for data set [12] is Homo sapiens. As to the kind of experiment: Activation of human His-tagged SHP2 A27S mutant expressed in Escherichia coli (DE3) Rosetta2 competent cells using p-nitrophenyl phosphate as substrate at 10 uM measured after 30 mins. The method, boiled down:
as §1

Data set [13] can be described thus: Stability in DMEM buffer after 3 days by HPLC analysis. The class given is physicochemical. The conditions noted are these: 72 h, time 3 day. The method, boiled down:
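Same set-up as serum test but in DMEM, followed 72 h at 37 °C; monitored by HPLC with 5–50% B over 20 min.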

The source made the active and inactive calls. No cut-off for these calls is given here. Where a SMILES comes first, the peptide text is derived from it.

With `CC[C@H](C)[C@H](NC(=O)[C@H](C)NC(=O)[C@H](CCCCN)NC(=O)CNC(=O)[C@H](Cc1ccc(O)cc1)NC(=O)[C@H](Cc1ccc(O)cc1)NC(=O)[C@H](CCCCN)NC(=O)[C@H](Cc1ccccc1)NC(=O)[C@@H](N)Cc1c[nH]c2ccccc12)C(=O)N[C@@H](Cc1ccc(O)cc1)C(=O)O` (H-WFKYYGKAIY-OH), in data set [1], the metabolised at 3 h amounted to 100%.

On to `CC[C@H](C)[C@H](NC(=O)[C@H](Cc1ccc(C(F)(F)P(=O)(O)O)cc1)NC(=O)[C@H](CC(N)=O)NC(=O)[C@H](CC(C)C)NC(=O)CNC(C)=O)C(=O)N[C@@H](CC(=O)O)C(=O)N[C@@H](CC(C)C)C(=O)N[C@@H](CC(=O)O)C(=O)N[C@@H](Cc1c[nH]c2ccccc12)C(N)=O`, for which the outcome in data set [2], in data set [4], in data set [7], in [8], in [9] and in data set [12] was inactive. Also, the metabolised at 24 h in [3] was less than 50%. Moreover, the Activity entry in [5] is “Non-Toxic”; in data set [10], “Dose-Dependent Effect”; in [11] it was “Dose-Dependent Effect”. Also, the outcome in data set [6] was Active. Besides, the Stability result in [13] is given as “Stable”.

`CC[C@H](C)[C@H](NC(=O)[C@H](Cc1ccc(OP(=O)(O)O)cc1)NC(=O)[C@H](CC(N)=O)NC(=O)[C@H](CC(C)C)NC(C)=O)C(=O)N[C@@H](CC(=O)O)C(=O)N[C@@H](CC(C)C)C(=O)N[C@@H](CC(=O)O)C(=O)N[C@@H](Cc1c[nH]c2ccccc12)C(N)=O`: the metabolised at 24 h in data set [3] was less than 50%.

The values above are taken from ChEMBL document CHEMBL5029176, “Targeting Oncogenic Src Homology 2 Domain-Containing Phosphatase 2 (SHP2) by Inhibiting Its Protein-Protein Interactions” (J Med Chem, 2021).
